This is a sample that favours compounds with a hit; in the whole collection about 3.5% have one here.
MEKK2 mut-MEK5 = signal of MEK5 binding to mutant human MEKK2 PB1 domain; bead flow cytometry, Alexa488-MEK5 binding to MEKK2 mutant; percent response, % at 10 µM; actives 0.35% (n = 290,000); AID 1530; in the data active = percent response above about 24%, passing the limit was not always enough
WT yeast gro inh = growth inhibition of WT yeast, mitochondrial fusion screen; mitochondrial fusion phenotypic screen, WT strain; inhibition, % at 10 µM; actives 2.1% (n = 190,000); in the data active = inhibition above about 58%; tested in S. cerevisiae
ABCB1 block = human ABCB1 inhibition, ABCG2 as counter-screen | CCRF-Adr cells, JC-1 efflux, flow cytometry | inhibition, % at 6.6 µM | actives 0.067% (n = 190,000); in the data active = inhibition above about 40%;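 also: higher value means more JC-1 retained so stronger ABCB1 efflux block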
ABCG2 block = human ABCG2 inhibition, ABCB1 as counter-screen; Q9UNQ0; IgMXP3 cells, JC-1 efflux, flow cytometry; inhibition, % at 6.6 µM; actives 0.1% (n = 190,000); AID 1325;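 active = inhibition above 80%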
Target sequence (Q9UNQ0 whole entry, looked up): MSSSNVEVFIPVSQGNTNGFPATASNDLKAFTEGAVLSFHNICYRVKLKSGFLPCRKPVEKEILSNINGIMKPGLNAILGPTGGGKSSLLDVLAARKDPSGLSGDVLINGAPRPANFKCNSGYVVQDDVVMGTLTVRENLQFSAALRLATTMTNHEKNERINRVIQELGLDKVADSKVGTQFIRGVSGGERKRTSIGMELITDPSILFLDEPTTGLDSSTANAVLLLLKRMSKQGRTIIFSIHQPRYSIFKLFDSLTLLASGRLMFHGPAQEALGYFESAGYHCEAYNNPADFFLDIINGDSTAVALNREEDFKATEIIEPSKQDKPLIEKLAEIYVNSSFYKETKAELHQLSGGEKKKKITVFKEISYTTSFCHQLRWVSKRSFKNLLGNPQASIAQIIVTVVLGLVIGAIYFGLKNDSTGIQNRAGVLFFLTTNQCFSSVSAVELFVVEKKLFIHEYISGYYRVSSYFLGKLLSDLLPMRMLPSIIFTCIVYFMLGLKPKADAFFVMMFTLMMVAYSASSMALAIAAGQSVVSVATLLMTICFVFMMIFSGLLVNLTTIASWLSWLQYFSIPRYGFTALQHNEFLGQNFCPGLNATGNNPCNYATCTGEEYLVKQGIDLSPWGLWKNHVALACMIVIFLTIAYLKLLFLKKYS
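System: two drug-resistant human cell lines, ABCG2 and ABCB1; controls: nicardipine high and DMSO low controls; times: 10 min exposure at 25 °C with rotation, no wash; detection: flow cytometry of retained JC-1 fluorescence; read-out basis: percent efflux inhibition, scaled nicardipine 100% to DMSO 0%; doses: one concentration, 6.6 µM final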
MEKK2wt PB1 HTS = raises or lowers MEK5 binding to wildtype human MEKK2 PB1 domain. Q9Y2U5. bead flow cytometry, Alexa488-MEK5 binding to MEKK2 WT; actives lie on both sides. binding response (% of control), % at 10 µM. actives 1.1% (n = 290,000). AID 1531; in the data active = binding response below about 67% or above about 130%
MEKK3 PB1 HTS = MEKK3-MEK5 PB1 interaction, increase or decrease | bead-based flow cytometry, Alexa488-MEK5 binding to MEKK3; actives lie on both sides; 0 = blocked by unlabeled MEK5, 100 = vehicle | actives 1.4% (n = 290,000) | binding response (% of control), % at 10 µM | Q99759;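 active = binding response more than 3 SD above or below the average of its plate-row segment, actives on both sides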;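 also: Alexa488 bead fluorescence after subtracting the streptavidin-only scavenger bead signal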
MEKK2wt confirm = raises or lowers MEK5 binding to wildtype human MEKK2, retest; shares compounds with MEKK3 PB1 HTS; bead flow cytometry, Alexa488-MEK5 binding to MEKK2 WT; actives lie on both sides; binding response (% of control), % at 10 µM; actives 2.4% (n = 5,900); in the data active = binding response below about 16% or above about 210%; inactive = in between
MEKK2mut-MEK5 = signal of MEK5 binding to mutant human MEKK2, retest; shares compounds with MEKK3 PB1 HTS; actives 2% (n = 5,900); bead flow cytometry, Alexa488-MEK5 binding to MEKK2 mutant; percent response, % at 10 µM; in the data active = percent response mostly above about 71%, no sharp cut-off; inactive = mostly below about 38%;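 also: higher means compound restores mutant binding toward wildtype level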
MEKK3-MEK5 inh = confirmation of inhibitors of MEK5 binding to human MEKK3; shares compounds with MEKK3 PB1 HTS; bead flow cytometry, Alexa488-MEK5 binding to MEKK3; hits give low values; binding response (% of control), % at 10 µM; actives 1.8% (n = 5,900);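 active = binding response below 72% of control, or above a set upper limit, though filed actives all read lower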;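 also: lower values mean stronger disruption of MEK5 binding to MEKK3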
Hits are given with their value; i = inactive; nt = no result shown; ! = not active in a repeat; [ ] = another dose, or the depositor's remark.

SMILES | MEKK2 mut-MEK5 | WT yeast gro inh | ABCB1 block | ABCG2 block | MEKK2wt PB1 HTS | MEKK3 PB1 HTS | MEKK2wt confirm | MEKK2mut-MEK5 | MEKK3-MEK5 inh
NS(=O)(=O)c1ccc2nc(-c3ccccc3)c(-c3ccccc3)nc2c1 | i | nt | nt | nt | i | i | nt | nt | nt
O=C(NNc1cccc(Cl)n1)Nc1ccccc1 | i | i | i | i | i | i | nt | nt | nt
NC(=O)NC(=O)Nc1ccccc1Cl | i | i | i | i | i | 130.0 | i | i | i
CCn1cc(C(=O)NCc2ccco2)c2cc(OC)c(OC)cc2c1=O | i | i | i | i | i | i | nt | nt | nt
CCOc1ccc(C(=O)NCC(c2cccs2)N(C)C)cc1OCC (stereo not drawn) | i | i | i | i | i | 70[inhibitor] | i | i | i
Cc1ccc(C)c(NC(=O)C(=O)NCCc2c[nH]c3ccccc23)c1 | i | i | i | i | 35.0[inhibitor] | 34.0[inhibitor] | i | i | i
COc1ccc(C(=O)N2CCN(c3ccccc3OC)CC2)cc1 | i | i | i | i | i | i | nt | nt | nt
CC1CC(NC(=O)C2(C)CC2(Cl)Cl)CC(C)(C)C1 (stereo not drawn) | i | i | i | i | i | i | nt | nt | nt
CC(OC(=O)CC1Sc2ccccc2NC1=O)C(=O)NC1CCCC1 (stereo not drawn) | i | nt | nt | nt | i | i | nt | nt | nt
CCN1CCN(c2cc(C)c3cc(NC(=O)CCC(=O)Nc4ccc(OC)c(OC)c4)ccc3n2)CC1 | i | nt | nt | nt | i | i | nt | nt | nt
N=C1/C(=C/c2cccn2-c2ccc([N+](=O)[O-])cc2)C(=O)N=C2SC=CN12 | i | i | i | i | i | i | nt | nt | nt
Cc1cnc(C)c(N(C)NC(=S)Nc2ccccc2)n1 | i | i | i | i | i | i | nt | nt | nt
CC(C)CCN1CCN(CC#Cc2ccccc2)CC1CCO (stereo not drawn) | i | i | i | i | i | i | nt | nt | nt
Cc1ccc(NC(=O)CSc2ccc(-c3ccc4c(c3)OCO4)nn2)cc1F | i | i | i | i | i | 132.0 | i | i | i
Cc1cc(C(=O)NNC(=S)NCC(C)C)cs1 | i | i | i | i | i | 75.0[inhibitor] | i | i | i
Cc1cc(C(C)(C)C)ccc1OCCCCN1CCCC1 | i | i | i | i | i | i | nt | nt | nt
O=C(Nc1cc(Cl)ccc1Cl)c1ccc(OC(=O)c2ccco2)cc1 | i | i | i | i | i | i | nt | nt | nt
O=S(=O)(Nc1nc2ccc(S(=O)(=O)N3CCCC3)cc2s1)c1ccc(F)cc1 | i | i | i | i | i | i | nt | nt | nt
CCN(C(=O)CSc1ncccc1C(=O)OC(C)C)c1cccc(C)c1 | i | i | i | i | -3.0[inhibitor] | 0.0[inhibitor] | i | i | i
CCn1c(SCC(=O)c2c[nH]c3ccccc23)nc2cc(S(=O)(=O)N3CCOCC3)ccc21 | i | i | i | i | 62[inhibitor] | i | i | i | i
COC(=O)C1=C(C(=O)OC)[C@@H]2N(C)c3ccc(OC)cc3[C@@]23C[C@@H](C(=O)OC)N(C(=O)NC2CCCCC2)C3=N1 | i | nt | nt | nt | 3.0[inhibitor] | 2.0[inhibitor] | i | i | i
CC(C)CCN(C(=S)Nc1cccc(F)c1)C(C)c1cccs1 (stereo not drawn) | i | 59 | i | i | i | 46[inhibitor] | i | i | i
Cc1nn(-c2ccccc2C(=O)O)c(=O)c2ccccc12 | i | i | i | i | -1.0[inhibitor] | 2.0[inhibitor] | i | i | i
COc1cc2c(cc1OC)CN(c1ccc(C(N)=O)cc1[N+](=O)[O-])CC2 | i | nt | nt | nt | i | i | nt | nt | nt
CCOC(=O)c1ccc(NC(=S)NCCC2=CCCCC2)cc1 | i | i | i | i | i | i | nt | nt | nt
SMILES | MEKK2 mut-MEK5 | WT yeast gro inh | ABCB1 block | ABCG2 block | MEKK2wt PB1 HTS | MEKK3 PB1 HTS | MEKK2wt confirm | MEKK2mut-MEK5 | MEKK3-MEK5 inh
COc1ccc(-c2cc(=O)c3c(OC)c(OC)c(OC)c(OC)c3o2)cc1OC | i | i | i | i | i | 68![inhibitor] | i | i | i
Oc1ccc(Br)cc1-c1ccnn1-c1ccccc1 | i | nt | nt | nt | i | i | nt | nt | nt
COc1ccc(C(C)(C)C)cc1NC(=O)c1ccc2ncsc2c1 | i | nt | nt | nt | i | i | nt | nt | nt
CCOC(=O)Cc1csc(NC(=S)NC(=O)c2cccc([N+](=O)[O-])c2)n1 | i | i | i | i | i | 139 | i | i | i
COc1ccc(NC(=O)c2cccc(N3C(=O)NC4CC3(C)Oc3ccccc34)c2)cc1 (stereo not drawn) | i | i | i | i | i | 133.0 | i | i | i
CC1=CC(C)(C)NC(=S)N1c1ccc(C)cc1 | i | i | i | i | i | i | nt | nt | nt
COc1ccc(C(CCN)c2ccc3c(c2)OCO3)cc1 (stereo not drawn) | 28 | nt | nt | nt | i | i | i | i | i
Cc1cccc(N(Cc2cc3ccc(C)cc3[nH]c2=O)C(=O)c2ccco2)c1 | i | nt | nt | nt | i | 133.0 | i | i | i
O=C1CC(=C(c2ccccc2)c2ccccc2)C(=O)N1CCCCN1CCN(c2cccc(Cl)c2)CC1 | i | i | i | i | 142 | i | i | i | i
CCCc1nn(C)c(C(=O)Nc2ccc(Cl)cc2)c1Cl | i | i | i | i | i | i | nt | nt | nt
CCOCCCn1c(=S)[nH]c2cc(C(=O)N3CCN(C)CC3)ccc2c1=O | i | i | i | i | i | 70[inhibitor] | i | i | i
O=C(O)C1CC=C(Cl)CC1C(=O)NC1CCCCC1 (stereo not drawn) | i | nt | nt | nt | i | i | nt | nt | nt
CCN(CC)CCn1c(SCC(=O)NCc2ccco2)nc2c(sc3ccccc32)c1=O | i | i | i | i | i | i | nt | nt | nt
COc1ccc(CNC[C@@H](CCCCN(C)Cc2ccc(OC)cc2)N2C[C@H](c3ccccc3)N(CCc3ccc(Cl)c(Cl)c3)C(=O)C2=O)cc1 | 94.0 | i | i | i | 236.0 | i | 240.0 | 100.0 | i
CS(=O)(=O)N(CC(O)CON=C1c2ccccc2-c2ccccc21)c1ccc(F)cc1 (stereo not drawn) | i | i | i | i | i | i | nt | nt | nt
CC(C)CN(C(=O)C(c1ccccc1)c1ccccc1)c1c(N)n(CC(C)C)c(=O)[nH]c1=O | i | i | i | i | i | i | nt | nt | nt
COc1ccc(CN2CCC(N(CCc3ccccc3)Cc3ccccc3)CC2)c(OC)c1 | 52.0 | i | i | i | 161.0 | i | i | i | i
Cc1nc(NC(=O)/C=C/c2ccccc2)sc1C(=O)NCCO | 79 | i | i | i | i | 139 | i | i | i
Cc1ccc(/C=N/NC(=O)c2ccoc2C)o1 | i | i | i | i | i | 130.0 | i | i | i
COc1cccc(NC(=O)CC2C(=O)NC3CCCCC3N2C(=O)c2ccc(F)cc2)c1 (stereo not drawn) | i | i | i | i | i | i | nt | nt | nt
O=C(Nc1cccc2ccccc12)NC1Cc2ccccc2C1 | i | nt | nt | nt | i | 73[inhibitor] | i | i | i
O=C(Cc1csc(Nc2nc(=S)[nH]c3ccccc23)n1)NCc1ccc(Cl)cc1 | i | i | i | i | i | i | nt | nt | nt
Cc1noc(NS(=O)(=O)c2ccc(NC(=O)CSc3nc4ccccc4s3)cc2)c1C | i | i | i | i | i | i | nt | nt | nt

Screening results from PubChem.
